# High-throughput results from PubChem BioAssay.
# A selection: hits, their analogues and other compounds. The true share with any hit is near 3.3%.
# MBD2 DNA inh: inhibitors of human MBD2 binding to methylated oligonucleotide | 0.31% of 370,000 active | TR-FRET | AID 686964 | inhibition, % at 4.4 µM; in the data active = inhibition above about 13%
# SIAE inh: blocks human sialic acid acetylesterase; Q9HAT2; SIAE FP-Rh probe binding, fluorescence polarization; inhibition, % at 9.66 µM; 0.69% of 370,000 active; AID 1053197;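 active = inhibition above a cutoff: mean of compounds within the control limits plus 3 SD of those, cut at about 17% in these data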;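 also: 0% = plate median of compound wells and 100% = probe without SIAE protein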
# TDP2 absorb: blocks human TDP2 phosphodiesterase activity; inhibition, % at 12.8 µM; O95551; recombinant TDP2, T5PNP hydrolysis, p-nitrophenol absorbance 415 nm; 0.34% of 370,000 active; AID 720702;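 active = inhibition above the mean of all tested compounds plus 3 SD, set per campaign, cut at about 25% in these data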;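 also: 0% = DMSO with enzyme and 100% = buffer with substrate but no TDP2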
#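 Test system: Human TDP2 enzyme | Reagent: 5 mM T5PNP | Compound dosing: 12.8 µM single point, 1% DMSO | Incubation: Enzyme reaction with compound for 2 h at 37 °C | Technique: p-Nitrophenol epi absorbance | Read-out: % inhibition relative to enzyme-containing and enzyme-free wells | Benchmarks: High control without enzyme, low control DMSO plus TDP2 | Replicates: Singlicate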
# PRMT1 FP inh: PRMT1 (human) inhibition, primary screen. inhibition, % at 2.79 µM. 1.3% of 370,000 active. AID 652257. recombinant PRMT1, activity-based probe fluorescence polarization;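 active = inhibition above about 21% made by adding two undisclosed values, limit read from the data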
# LEDGF integ inh: blocks HIV-1 LEDGF/p75-dependent DNA integration; inhibition, % at 3.7 µM; 0.64% of 370,000 active; TR-FRET IN-LEDGF/p75 DNA integration, Eu/Cy5; AID 743269;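 active = inhibition above the screen-wide mean plus 3 SD, cut at about 13% in these data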;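 also: signal is the Cy5 over europium emission ratio at 671 and 618 nm; 0% = plate median of compound wells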
# UHRF1 binding: human UHRF1 methylated DNA binding inhibitors | 0.75% of 370,000 active | UHRF1 binding to methylated oligo, TR-FRET | inhibition, % at 4.4 µM;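 also: UHRF1 SRA domain binding a hemimethylated CpG hairpin DNA probe; 0% = median of test compound wells and 100% = reference inhibitor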
# Target sequence (Q96T88 whole entry, looked up, the tested form may be a part): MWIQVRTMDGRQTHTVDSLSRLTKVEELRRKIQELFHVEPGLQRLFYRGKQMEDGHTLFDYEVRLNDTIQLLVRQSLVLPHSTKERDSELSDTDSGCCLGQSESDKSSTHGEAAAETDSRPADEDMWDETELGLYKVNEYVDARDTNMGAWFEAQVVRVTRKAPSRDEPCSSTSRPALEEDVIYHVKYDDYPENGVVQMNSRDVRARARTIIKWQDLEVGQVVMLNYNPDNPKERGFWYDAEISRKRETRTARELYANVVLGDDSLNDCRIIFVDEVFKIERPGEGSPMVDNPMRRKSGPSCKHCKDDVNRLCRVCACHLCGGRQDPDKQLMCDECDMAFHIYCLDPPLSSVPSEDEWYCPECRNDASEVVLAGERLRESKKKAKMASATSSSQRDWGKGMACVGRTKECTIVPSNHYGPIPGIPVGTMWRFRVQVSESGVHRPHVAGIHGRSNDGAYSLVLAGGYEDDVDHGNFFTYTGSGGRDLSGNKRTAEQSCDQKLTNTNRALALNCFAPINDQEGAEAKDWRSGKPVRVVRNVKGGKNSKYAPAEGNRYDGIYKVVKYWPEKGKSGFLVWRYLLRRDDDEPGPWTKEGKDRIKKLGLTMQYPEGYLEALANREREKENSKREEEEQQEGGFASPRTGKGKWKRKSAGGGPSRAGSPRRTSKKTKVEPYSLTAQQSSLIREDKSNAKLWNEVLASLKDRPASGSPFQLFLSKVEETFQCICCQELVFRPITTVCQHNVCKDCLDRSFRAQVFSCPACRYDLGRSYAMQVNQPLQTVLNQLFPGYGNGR
# PRMT1 confirm: confirmation of human PRMT1 inhibitors. shares compounds with PRMT1 FP inh. recombinant His-PRMT1, activity-based probe fluorescence polarization. inhibition, % at 2.79 µM. 42% of 3,300 active. AID 687036;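 active = mean inhibition across replicates above the hit cutoff derived for the earlier primary screen, cut at about 22% in these data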
# UHRF1 DNA bind: inhibits human UHRF1 binding to methylated oligonucleotide, MBD2 counter-screen. shares compounds with MBD2 DNA inh. TR-FRET. inhibition, % at 4.4 µM. 25% of 1,000 active. AID 720530;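 also: UHRF1 SRA domain binding a labeled hemimethylated CpG hairpin DNA; 0% = vehicle only and 100% = reference inhibitor with vehicle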
# MBD2 DBD conf: confirmation of human MBD2-DBD methylated oligonucleotide binding inhibitors; shares compounds with MBD2 DNA inh; TR-FRET MBD2-DBD binding to methylated oligonucleotide; inhibition, % at 4.4 µM; 26% of 1,000 active; AID 720531; in the data active = inhibition above about 14%
# TDP2 confirm: human TDP2 inhibition, confirmation | shares compounds with TDP2 absorb | recombinant human TDP2, absorbance read-out | inhibition, % at 12.8 µM | 22% of 1,100 active; in the data active = inhibition above about 25%;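 also: 0% = vehicle with enzyme and 100% = no enzyme buffer only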
# IN multimer act: HIV-1 integrase multimerization activation, counter-screen | shares compounds with LEDGF integ inh | TR-FRET HIV-1 integrase multimerization, biochemical | activation, % at 7.7 µM | 17% of 2,000 active | AID 1053131; in the data active = activation above about 8.9%
# TR-FRET interf: counter-screen for LEDGF/p75 integration inhibitors: TR-FRET optical interference; shares compounds with LEDGF integ inh; TR-FRET optical interference counterscreen, HIV-1 IN multimerization; inhibition, % at 7.7 µM; 2,000 tested, under 10 active; AID 1053135;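 active = inhibition above the mean over all tested compounds plus 3 SD, which no compound reached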;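 also: 0% = integrase with antibodies and DMSO and 100% = antibodies without integrase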
# LEDGF integ conf: confirmation of HIV-1 LEDGF/p75-dependent integration inhibitors. shares compounds with LEDGF integ inh. TR-FRET LEDGF/p75-dependent HIV-1 integration, biochemical. inhibition, % at 3.7 µM. 36% of 2,000 active. AID 1053136; in the data active = inhibition above about 14%
# The depositor's hits bear a star; / = no result shown. Rule as the data show it, unless noted: active = inhibition above about 21%; inactive = the rest.
SMILES,MBD2 DNA inh,SIAE inh,TDP2 absorb,PRMT1 FP inh,LEDGF integ inh,UHRF1 binding,PRMT1 confirm,IN multimer act,TR-FRET interf,LEDGF integ conf,others
Cc1cc(C(=O)Nc2ccc(F)cc2)n(-c2ccccc2)n1,5,-3,-1,0,-3,-1,/,/,/,/,
CCOc1cccc(=O)c2c(C)n(-c3ccc(C(=O)O)cc3)c(C)c12,31*,1,13,37*,76*,88*,12,3,-17,30*,UHRF1 DNA bind=10;MBD2 DBD conf=2
O=[N+]([O-])c1ccccc1/C=N/OCc1ccccc1,-3,-3,6,-1,1,2,/,/,/,/,
CC(C)Oc1cccc(-c2n[nH]c(=S)n2N=Cc2ccc(OCc3ccccc3)cc2)c1,3,5,10,6,-1,-1,/,/,/,/,
CCOC(=O)N1CCN(C(=O)C[C@H]2C(=O)N(CCCOC)C3=CCCCC[C@]32C(=O)OC)CC1,2,15,10,-1,-2,-3,/,/,/,/,
Nc1ccc(Oc2ccc(N)c([N+](=O)[O-])c2)cc1[N+](=O)[O-],-8,3,-19,10,-2,-3,/,/,/,/,
CCCSC1=N/C(=C\c2ccc([N+](=O)[O-])o2)C(=O)S1,19*,15,9,29*,35*,52*,7,/,/,/,UHRF1 DNA bind=21*;MBD2 DBD conf=4
O=C(N/N=C/C=C/c1ccco1)/C(=C/c1ccccc1)NC(=O)c1ccccc1,-1,8,-19,30*,18*,-1,16,8,-39,29*,
O=C(Cc1nnc(NC(=O)c2ccccc2)s1)N/N=C/c1ccco1,19*,1,-2,41*,36*,27*,8,1,-5,3,UHRF1 DNA bind=9;MBD2 DBD conf=2
COc1ccc(NC(=O)N(C)C[C@@H]2OCc3cn(nn3)CCCC(=O)N([C@H](C)CO)C[C@H]2C)cc1,17*,10,1,65*,-1,6,6,/,/,/,UHRF1 DNA bind=9;MBD2 DBD conf=4
Cc1cc(=O)c2c(o1)C(=O)c1occc1C2=O,11,5,36*,36*,51*,40*,26*,35*,-125,56*,TDP2 confirm=21
O=C(CSc1ccccc1)N1CCc2ccccc21,14*,-3,4,2,4,22*,/,/,/,/,UHRF1 DNA bind=2;MBD2 DBD conf=2
Cc1ccc2c(c1)C(CS(=O)(=O)NCc1ccc(F)cc1)NC2 (stereo not drawn),-7,4,-1,2,0,-7,/,/,/,/,
NS(=O)(=O)c1ccc(NC(=O)CSC2CCCCC2)cc1,-1,12,6,-3,2,2,/,/,/,/,
S=c1[nH]nc(-c2n[nH]c3c2CCC3)n1N=Cc1ccc(OCc2ccccc2)cc1,6,3,-1,9,-3,3,/,/,/,/,
O=C(O)c1ccc2nc(-c3ccco3)c(-c3ccco3)nc2c1,69*,6,34*,55*,86*,93*,67*,73*,-258,76*,UHRF1 DNA bind=73*;MBD2 DBD conf=23*;TDP2 confirm=18
CN=c1scc(-c2cccs2)n1/N=C/c1ccc(O)c(O)c1O,4,13,-1,40*,28*,8,38*,5,-25,42*,
Nc1nnn(CC(=O)N/N=C/c2ccncc2)n1,-3,-4,-6,5,-4,1,/,/,/,/,
O=C1CC(c2ccc(O)c(O)c2)Oc2c1ccc(O)c2O (stereo not drawn),35*,11,-11,37*,93*,64*,/,57*,-289,91*,UHRF1 DNA bind=27*;MBD2 DBD conf=9
Oc1ccc(/C=N/NC(=S)Nc2cccnc2)c(O)c1O,30*,53*,35*,67*,84*,64*,88*,30*,-152,84*,UHRF1 DNA bind=-6;MBD2 DBD conf=-2;TDP2 confirm=5
O=C(Nc1ccc(C(O)(C(F)(F)F)C(F)(F)F)cc1)c1ccc(F)cc1Cl,-3,-11,0,0,2,5,/,/,/,/,
Cc1c(O)nc(SCC(=O)Nc2ccc3c4c(cccc24)CC3)n(-c2ccccc2)c1=O,1,3,9,29*,0,0,23*,/,/,/,
C=CCN=c1scc(-c2ccco2)n1/N=C/c1ccc(O)c(O)c1O,-5,2,0,29*,43*,0,31*,7,-37,30*,
Cc1cc(-c2csc(N)n2)c(C)n1C,11,16,8,27*,22*,6,10,7,-26,53*,
O=C(/C=C/c1ccc([N+](=O)[O-])cc1)/C=C/c1ccco1,10,10,13,40*,22*,17,60*,0,-1,47*,
SMILES,MBD2 DNA inh,SIAE inh,TDP2 absorb,PRMT1 FP inh,LEDGF integ inh,UHRF1 binding,PRMT1 confirm,IN multimer act,TR-FRET interf,LEDGF integ conf,others
CC1CCN(S(=O)(=O)c2ccc(NC(=O)c3ccncc3)cc2)CC1,1,-4,10,4,-4,3,/,/,/,/,
CCN1Cc2nnn(CC3CCCCC3)c2-c2ccccc2S1(=O)=O,-5,2,0,0,7,-3,/,/,/,/,
COCCN(CCOC)Cc1c(O)ccc2c1O/C(=C\c1ccco1)C2=O,2,5,9,31*,41*,25*,27*,24*,-84,22*,
COC(=O)c1ccc2nc(-c3ccc(OC)c(OC)c3)c(Cc3ccc(C)cc3)n2c1,9,1,-3,1,0,17,/,/,/,/,
CCN(CC)CCCNC(=O)CC1Oc2ccccc2NC1=O (stereo not drawn),-2,-3,-5,4,0,-1,/,/,/,/,
O=C(N/N=C/C=C\c1ccco1)c1cccs1,3,11,16,33*,15*,8,23*,8,-30,20*,
O=C(O)c1ccc([N+](=O)[O-])c(CS(=O)(=O)c2ccc(Cl)cc2)c1,1,-2,-4,2,-4,3,/,/,/,/,
O=C(C=Cc1ccco1)c1ccco1,20*,3,-8,43*,73*,58*,11,2,-8,7,UHRF1 DNA bind=11;MBD2 DBD conf=1
